Compounds with a hit are over-represented: about 1.7% of the library has one in this group of screens.
CAL PDZ FP-1 = untagged CAL PDZ binding inhibitors, primary screen, biochemical, fluorescence polarization, HTS; Golgi-associated PDZ and coiled-coil motif-containing protein (Homo sapiens), Q9HD26; purified CAL PDZ, TMR-peptide fluorescence polarization, 1 h; inhibition, % at 24.9 µM; actives 0.92% (n = 300,000); AID 602252, 2012;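 active = mean inhibition of at least 30% with at least half of replicates also reaching 30%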;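 note: 0% = DMSO neutral control and 100% = excess unlabeled competitor peptide PRC23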
miR-122 sensor = miR-122 Renilla sensor signal increase in Huh7, primary screen, miR-122 inhibitor project, cell-based, single point, plate reader; Huh7 miR-122 Renilla luciferase sensor, 48 h; neutral wells = 0, positive control = 100; activation (reporter increase), % at 12.5 µM; actives 0.3% (n = 340,000); AID 602342, 2012;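 active = mean replicate activation score at least 90 and every replicate individually at or above 90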;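 note: higher luciferase means less miR-122 activity so hits act as miR-122 inhibitors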
CAL PDZ FP-2 = CAL PDZ peptide-binding inhibitors, primary screen, biochemical, fluorescence polarization, Cer-tagged CAL PDZ, HTS. purified CAL PDZ, TMR-peptide fluorescence polarization, 1 h. inhibition, % at 20 µM. actives 0.02% (n = 330,000). AID 504414, 2011;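 active = highest replicate inhibition of at least 40%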;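 note: plate controls were DMSO neutral control wells for no effect and unlabeled competitor peptide control wells for full effect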
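Test system: tagged CAL PDZ domain / Buffer or medium: sodium phosphate/NaCl buffer pH 7.4 with TCEP, IgG, Thesit / Reagent: TMR-labelled reporter peptide T*-PRC34 bound in PDZ groove / Compound dosing: single point, 20 µM / Schedule: 1 h incubation at room temperature before polarization reading / Technique: fluorescence polarization (mP) / Benchmarks: unlabelled peptide, DMSO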
PGC1a acetyl inh = inhibitors of PGC1a acetylation signal, primary screen, cell-based, U2OS, AlphaScreen, inhibitor mode; inhibition, % at 15.6 µM; AlphaScreen anti-acetyl-lysine; with virally co-expressed GCN5 acetyltransferase; actives 0.17% (n = 350,000);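 active = every replicate shows inhibition of at least 40%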;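 note: 0% = neutral control wells and 100% = positive control wells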
ARNT-TACC3 inh = disruptors of ARNT/TACC3 protein interaction, primary screen, biochemical, AlphaScreen, single concentration. Transforming acidic coiled-coil-containing protein 3 (Homo sapiens), Q9Y6A5. AID 623870, 2012. inhibition, % at 9.99 µM. AlphaScreen His-ARNT PAS-B/GST-TACC3 binding, luminescence; TACC3 fragment carries E629A point mutation. actives 0.66% (n = 390,000);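 active = mean inhibition of replicates at least 50% and at least half of replicates each reaching 50%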;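 note: 0% = complete ARNT plus TACC3 wells and 100% = ARNT alone without TACC3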
CFTR F508del cor = F508del CFTR correction, initial screen, CFBE line, single point. CFBE cells, YFP halide quenching; stimulated with forskolin plus potentiator P3; % fluorescence drop versus neutral controls. activity (quench increase), % at 7.58 µM. actives 0.36% (n = 350,000);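 active = mean added fluorescence quench of at least 8% versus neutral control, with both replicates also reaching 8%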;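 note: cells transiently co-express mutant CFTR-F508del with the halide-sensitive YFP; corrector assay measuring rescue of mutant channel to the surface after 24 h compound exposure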
Starred values were filed as active, the others as inactive; ? = inconclusive; / = no result given; [ ] = dose if it differs, or a comment.

SMILES	CAL PDZ FP-1	miR-122 sensor	CAL PDZ FP-2	PGC1a acetyl inh	ARNT-TACC3 inh	CFTR F508del cor
Clc1ccccc1CN1CCSCC1	2.0	0.7	0.5	47.1*	-4.1	-0.1
Cc1ccc(S(=O)(=O)N(C)C[C@@H]2Oc3c(NS(=O)(=O)c4cn(C)cn4)cccc3C(=O)N([C@@H](C)CO)C[C@@H]2C)cc1	/	-6.7[16.7 µM]	/	0.9	/	2.0
N#Cc1ncn(C2OC(CO)C(O)C2O)c1N (stereo unspecified)	/	/	/	/	/	10.0*
O=C(Oc1c(CN2CCOCC2)cc(Cl)c2cccnc12)c1ccccc1Cl	-2.8	5.7	-1.4	15.4	70.8*	-2.3
CC(C)CC#Cc1ccc([C@H]2[C@H](CO)N3C(=O)CN(C(=O)Nc4cc(F)ccc4F)C[C@@H]23)cc1	/	/	/	?	/	11.1*
O=C(O)CCCN1C(=O)/C(=C\c2ccc(-c3nc4ccccc4s3)o2)SC1=S	-2.9	8.1	2.3	-11.8	-1.0	-2.7
CN(C)/C=C1\C=C2C(=O)c3ccccc3N2C1=O	55.6*	-2.4	1.2	5.7	-14.3	31.8*
Cc1ccc(S(=O)(=O)Nc2ccc3c(c2)C(=O)N([C@@H](C)CO)C[C@H](C)[C@H](CN(C)Cc2ccc(Cl)c(Cl)c2)O3)cc1	/	-9.4[16.7 µM]	/	-7.1	9.8	4.1
CCN1C(=O)/C(=C2\SC(=S)N(NC(=O)c3ccccc3O)C2=O)c2ccccc21	0.2	/	1.5	/	64.6*	0.1
COc1ccc(-n2nnnc2/C=C/Nc2cc(C(F)(F)F)ccc2OC)cc1	104.8*	-0.6	0.3	17.9	-2.1	0.7
CCOc1ccc2c(c1)C(N(CCN1CCOCC1)C(=O)Nc1ccc(OC)cc1OC)CC(C)(C)O2 (stereo unspecified)	5.2	-2.9	-2.8	-0.2	20.9	0.9
Nc1nn(-c2ccccc2)nc1C(=O)OCc1ccccc1	-8.3	-10.8	-1.4	72.5*	0.2	-0.6
Cc1cc(/C=N/NC(=O)C(=O)NCc2ccccn2)c(C)n1-c1cccc(Br)c1	1.6	2.2	-1.9	4.0	/	/
O=C1CCCC2=C1C(c1ccc3c(c1)OCO3)c1c([nH]n(-c3ccccc3)c1=O)N2 (stereo unspecified)	/	191.3*	0.3	-2.2	2.2	/
O=C(CC1CC1)N[C@H]1CC[C@H](CCNS(=O)(=O)c2ccc(F)cc2)O[C@H]1CO	/	/	/	2.1	-3.2	-4.1
S=C(NCc1ccccc1)NNc1ccccc1	58.3*	/	-1.1	/	1.8	-2.2
O=C(c1ccc(-c2cc(O)c3ncccc3c2)cc1)N1CCNCC1	-1.4	-1.4	-0.9	9.2	66.3*	3.4
Cc1ccc(S(=O)(=O)Nc2ccc3c(c2)C(=O)N([C@@H](C)CO)C[C@H](C)[C@H](CN(C)C(=O)Nc2ccc(F)cc2)OCCCC[C@@H](C)O3)cc1	/	94.1*[16.7 µM]	/	-8.3	-9.6	-2.1
COc1ccccc1N=Nc1ccc(O)c2ncccc12	17.8	-11.8	1.9	13.4	66.5*	1.3
O=C(NCCc1ccccc1)c1cccc(S(=O)(=O)NCc2ccccc2)c1	/	13.4	-0.9	-7.8	-1.5	-4.0
O=C(COc1ccc(Cl)cc1Cl)Nc1ccc(CN2CCOCC2)cc1	83.9*	3.3	-0.4	2.2	-18.3	0.0
CCOc1ccc(Cl)cc1S(=O)(=O)N1CCC(C(=O)NCc2ccco2)CC1	98.4*	3.2	-1.1	-2.0	/	-1.3
C[C@@H]1CCCCO[C@H](CN(C)Cc2ccncc2)[C@H](C)CN([C@@H](C)CO)C(=O)c2cc(NC(=O)Nc3ccc4c(c3)OCO4)ccc2O1	/	9.4[16.7 µM]	/	-0.9	2.9	2.6
COC(C(=O)C(O)C(C)O)C1Cc2cc3cc(OC4CC(OC5CC(O)C(O)C(C)O5)C(O)C(C)O4)c(C)c(O)c3c(O)c2C(=O)C1OC1CC(OC2CC(OC3CC(O)C(OC)C(C)O3)C(O)C(C)O2)C(O)C(C)O1 (stereo unspecified)	9.9	-7.8	-0.7	39.3	29.5	12.5*
CC(C)CC(=O)/C(=C\c1ccc(Cl)cc1Cl)n1cncn1	-1.5	5.0	-1.2	60.3*	-0.8	/
SMILES	CAL PDZ FP-1	miR-122 sensor	CAL PDZ FP-2	PGC1a acetyl inh	ARNT-TACC3 inh	CFTR F508del cor
C=C1C(=O)[C@]23C[C@H]1CC[C@H]2[C@]1(C)[C@@H](OC(C)=O)CC[C@@](C)(C(=O)O)[C@H]1C[C@@H]3O	/	7.1	/	15.0	/	8.6*
O=C(CCl)N=c1sccn1Cc1cccc2ccccc12	/	/	-2.2	/	23.2	-2.1
Cn1c(=O)n(C)c2cc(NS(=O)(=O)c3ccc(C(C)(C)C)cc3)ccc21	3.3	106.7*	-0.6	-3.6	-4.2	1.8
COc1ccc(-c2cnc3c(c2)C(=O)N([C@H](C)CO)C[C@H](C)[C@@H](CN(C)C(=O)C2CC2)O3)cc1	/	20.5[16.7 µM]	/	111.1*	/	3.1
CCNC(=O)Nc1ccc2c(c1)C(=O)N(C)[C@@H]1CC[C@@H](CC(=O)NCC3CC3)O[C@@H]1CO2	/	-16.7[16.7 µM]	/	-6.5	-2.7	3.7
Nc1ncnc2c1ncn2[C@@H]1O[C@H](CO)[C@@H](O)[C@H]1O	-1.6	-3.2	0.6	-15.2	-2.0	2.0
COc1cccc(C#Cc2ccc([C@H]3[C@H]4CN(C(=O)C5CC5)CC(=O)N4[C@H]3CO)cc2)c1	/	/	/	-18.3	/	3.3
CC(=O)N1CCN(C(=O)CCc2nc3ccccc3c(=O)[nH]2)CC1	-2.0	7.6	/	-8.8	-21.5	1.5
COc1ccc(C(=O)Nc2ccccc2C)cc1S(=O)(=O)N1CCOCC1	2.7	-1.0	-2.5	1.6	-5.0	1.4
CN(C)Cc1cn(CC[C@@H]2CC[C@H](N)[C@@H](CO)O2)nn1	/	-3.0[16.7 µM]	/	11.7	-5.9	0.6
CO[C@@H]1CN(C)C(=O)c2cc(NC(=O)C3CCC3)ccc2OC[C@@H](C)N(C)C[C@@H]1C	/	/	/	6.6	/	-1.4
Cc1ccc(CN2C(=NC(=O)CCC(=O)O)SC3CS(=O)(=O)CC32)cc1 (stereo unspecified)	-0.1	/	-2.4	-1.9	1.8	1.9
Cc1noc(C)c1NC(=O)Nc1ccc2c(c1)CC(=O)N([C@@H](C)CO)C[C@@H](C)[C@H](CN(C)Cc1ccccc1)O2	/	7.5[16.7 µM]	/	/	11.8	2.6
Cc1ccc(-c2nc3ccccc3o2)cc1NC(=S)NC(=O)/C=C/c1ccco1	-5.4	0.5	0.3	-4.4	-1.4	/
O=S(=O)(Nc1cc(Sc2ncn[nH]2)c(O)c2ccccc12)c1ccccc1	3.6	-15.4	7.8	72.4*	/	-5.2
CCOc1ccc(S(=O)(=O)N2CN3CCN(C3)C2)cc1	62.5*	-10.2	-0.3	9.0	-2.4	0.2
Cc1cc(Cl)ccc1OCC(=O)Nc1ccc(CN2CCOCC2)cc1	-1.0	-0.9	-2.3	-5.6	-0.7	2.9

Assay outcomes as filed in PubChem.
